# Like-named read-outs stand apart in the source and are kept apart here.
# Assays:
# [1] = type: in vivo, human; conditions: single oral 180 mg; for Effect of high-fat meal on total exposure (AUC): fed vs fasted; for Reduction of Cmax under fed versus fasted conditions: high-fat meal; for half-life: t1/2 (terminal elimination half-life)
# [2] = Food effect study: safety and tolerability; type: in vivo, human; conditions: for Incidence of treatment-emergent adverse events (TEAEs): single oral 180 mg, healthy subjects
# How it was run: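 Phase 1, single-centre, randomised, open-label, 2-period, 2-sequence crossover in healthy nonsmoking adults aged 18–55, BMI 18–30 kg/m2, at least 50 kg. Single morning oral dose (2 × 90-mg tablets) with about 240 mL water, after an overnight fast of at least 10 h, or with a standardised high-fat meal 30 ± 5 min before dosing. Washout at least 16 days. Adverse events were tracked until 7 days after the last dose, alongside vital signs, haematology, chemistry, urinalysis, physical exams and 12-lead ECG.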
# ALK+ NSCLC = conditions: 180 mg orally once daily with 7-day lead-in at 90 mg; crizotinib-refractory ALK+ NSCLC; cited from earlier work
# [3] = cited from earlier work
# [4] = single oral 180-mg dose, healthy subjects; cited from earlier work
# ALK resistance mutations = conditions: nonclinical studies; cited from earlier work
# CYP2C8 and CYP3A4 = conditions: human liver microsomes and hepatocytes; cited from earlier work
# [5] = healthy subjects; cited from earlier work
# [6] = patients with advanced ALK+ NSCLC; cited from earlier work
# [7] = cited from earlier work; remark: listed apart in the source
compound,measurement,setting,value
COc1cc(N2CCC(N3CCN(C)CC3)CC2)ccc1Nc1ncc(Cl)c(Nc2ccccc2P(C)(C)=O)n1 [Brigatinib],Effect of high-fat meal on total exposure (AUC),[1],no effect
same,Effect of high-fat meal on total exposure (AUC),[1]; listed as brigatinib,similar
same,Reduction of Cmax under fed versus fasted conditions,[1],13%
same,Reduction of Cmax under fed versus fasted conditions,[1]; listed as brigatinib,approximately 13%
same,Cmax,"[1]; human, plasma, po, 180 mg, Geometric mean (% CV), fasted, N = 21",701 ng/mL
same,Cmax,"[1]; human, plasma, po, 180 mg, Geometric mean (% CV), fed (high-fat meal), N = 24",605 ng/mL
same,Cmax,"[1]; human, plasma, po, 180 mg, Mean (SD), fed (high-fat meal), healthy subjects, N = 24",622 ng/mL
same,Tmax,"[1]; human, plasma, po, 180 mg, Tmax, Median (minimum-maximum), fed (high-fat meal), N = 24",5 h
same,half-life,"[1]; human, plasma, po, 180 mg, Mean (SD), fasted, N = 21",31 h
same,half-life,"[1]; human, plasma, po, 180 mg, Mean (SD), fed (high-fat meal), N = 24",31.1 h
same,Subjects with cough,[2]; fasted,24%
same,Subjects with headache,[2]; fasted,14%
same,Subjects with nausea,[2]; fasted,14%
same,Subjects with somnolence,[2]; fasted,14%
same,"Abnormalities in laboratory findings, vital signs, ECGs, or physical examination",[2]; fasted and fed,no clinically significant abnormalities
same,Deaths or serious TEAEs,[2]; fasted and fed,No deaths or serious TEAEs
same,Intensity of TEAEs,[2]; fasted and fed,mild
same,Incidence of treatment-emergent adverse events (TEAEs),[2]; fasted,48%
same,Subjects with headache,[2]; fed,4%
same,Subjects with nausea,[2]; fed,4%
same,Subjects with somnolence,[2]; fed,4%
same,Incidence of treatment-emergent adverse events (TEAEs),[2]; fed (high-fat meal),46%
same,Confirmed objective response rate,ALK+ NSCLC,56%
same,Median progression-free survival,ALK+ NSCLC,16.7 months
same,Steady-state systemic exposure versus dose,[3]; 60 mg to 240 mg once daily,dose proportional
same,Geometric mean apparent oral clearance at steady-state,[3]; 180 mg orally once daily,10.6 L/h
same,Mean plasma elimination half-life,[3]; 180 mg orally once daily,25 h
same,Administered dose excreted in the feces,[4],65%
same,Administered dose excreted in the urine,[4],25%
same,Activity against all ALK resistance mutations tested,ALK resistance mutations,potent activity
same,Metabolizing enzymes,CYP2C8 and CYP3A4,cytochrome P450 (CYP)2C8 and CYP3A4
C[C@@H](Oc1cc(-c2cnn(C3CCNCC3)c2)cnc1N)c1c(Cl)ccc(F)c1Cl [Crizotinib],Decrease of exposure (both Cmax and AUC) following a high-fat meal,[5],14%
Cc1cc(Nc2ncc(Cl)c(Nc3ccccc3S(=O)(=O)C(C)C)n2)c(OC(C)C)cc1C1CCNCC1 [ceritinib],Cmax and AUC0–24 of 450 mg taken with food versus 750 mg fasted,[6],comparable
same,"Incidence of gastrointestinal toxicities, 450 mg with food versus 750 mg fasted",[6],lower incidence
same,Effect of food on exposure,[7],increases exposure

# Source: publication PMC6767012 (Clinical Pharmacology in Drug Development, 2018)
